Experimental data: the EternaBench riboswitch data

Test system: MS2 coat protein
Experiment: apparent Kd, MS2 coat protein; higher = weaker binding; RNA-MaP array; theophylline 2 mM where present
How it was run: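 The apparent Kd is the median of filtered binding-curve fits, one per cluster, to green signal normalised to red-channel RNA signal and control-cluster median Fmax. The clusters were on Illumina sequencing chips, and stalled E. coli RNA polymerase had transcribed the designs on them. Titration used SNAP-549-labelled MS2 coat protein from 0.7 or 1.5 nM, doubling to 3 µM, without and then with constant ligand, in 100 mM Tris-HCl pH 7.5, 80 mM KCl, 4 mM MgCl2, BSA, DTT, yeast tRNA and Tween-20.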

[1] = designed as: ON switch for theophylline, no ligand
[2] = ligand present: theophylline, designed as: ON switch for theophylline
[3] = designed as: OFF switch for theophylline, no ligand
[4] = ligand present: theophylline, designed as: OFF switch for theophylline

Sequence	apparent Kd [1]	apparent Kd [2]	apparent Kd [3]	apparent Kd [4]
UUAUGAUGUUCCGAUACCAGCCAUGUGGUUCUAACUUAACAUGAGGAUCACCCAUGUACCGGCCCUUGGCAGCGGAUGUGGAUUA	11.2 nM	17 nM		
GCACCAGGUACGGAUACCAGCUGCCAGCGUUACAUGAGGAUCACCCAUGUGAUCUGAUAUAGCCCUUGGCAGCUGUACCUGGUGC	110 nM	865 nM		
ACAUGAGGAUCACCCAUGUGCAGAACGGAUACCAGCGUCCUGGUACGCCCUUGGCAGCCGGACAUGAGGAUCACCCAUGUGUGGA			93.1 nM	406 nM
UGACAUUGCUCAGAUACCAGACAUGAGGAUCACCCAUGUACCAAGGUACCCGAAAGGAAUGUCCCUUGGCAGCUGAGCAAUGUCU			9.93 nM	21.6 nM
UAUAUAUAUAUGGAUACCAGCAGAGAAAACGUUUAUCCUAACAUGAGGAUCACCCAUGUAUGCCCUUGGCAGCUGUAUAUAUAUA			24.9 nM	32.4 nM
UGACAUUGCUCAGAUACCAGACAUGAGGAUCACCCAUGUGCCAAAACGUACUAAAUAAAUGUCCCUUGGCAGCUGAGCAAUGUCU			12.6 nM	126 nM
UCAUGAGGAUCACCCAUGUGGCGUCUUGAUACCAGACGAGAAGUAGUCCCUUGGCAGCAAAUACAUGAGGAUCACCCAUGUAGGA			38.6 nM	63.7 nM
GGCUGUUGCGAUUUGAAGCGGCAGCGUGAUACCAGAUGUAAGAGCGUCCCUUGGCAGCACGUUUACAUGAGGAUCACCCAUGUCA	106 nM	60 nM		
AAUGCUGCCAAGGAUUCCUCAUGAGCAGAUACCAGCUAGGAAACUAGCCCUUGGCAGCUGCAACAUGAGGAUCACCCAUGUAAUA			38.5 nM	26.3 nM
CGGUUUGUGAUGGAUACCAGCAGAGUGACUGUUUAUCCUGACAUGAGGAUCACCCAUGUGUGCCCUUGGCAGCUGUUGUGGGCUG			80.4 nM	80.8 nM
AUAAAUAUAACCGAUACCAGCCUUAUACAUGAGGAUCACCCAUGUUAUGCUUCCUUUCUUGGCCCUUGGCAGCGGAAAUGGGUAA	57.9 nM	26.4 nM		
ACAACAUGAGGCGAUACCAGAGGCAACAUGAGGAUCACCCAUGUUCACCCAUGUGAUCACCUCCCUUGGCAGCGCACAUGAGGAU	12.4 nM	30 nM		
CAUACUUUAGUAUGUAAUGUGGACAGUGAUACCAGAUACGAAAGUAUCCCUUGGCAGCACAACAUGAGGAUCACCCAUGUAUUUU	19.4 nM			
AAUAACAUGAGGAUCACCCAUGUAAAAGAUACCAGAUGCAUGAUGAUCCCUUGGCAGCUUAACGCUGAUUGGAAACAAUCAGCGA	39 nM	37.6 nM		
AAUAACAUGAGGAUCACCCAUGUAAAAGAUACCAGAGUGAUGAUCCUCCCUUGGCAGCUUAAUAACGCUAUCGGAAACGAUAGCG	69.2 nM	105 nM		
UGUAUGUGAUUUGAUACCAGACCAACUGGUAAUACAUGAGGAUCACCCAUGUAGAUUUGGGUCCCUUGGCAGCAAAUCGCAUACU	48 nM	11.7 nM		
AGCCCUGUGCUAGAUACCAGCUACAUGAGGAUCACCCAUGUGCGUCAAGACUGACUGUGUAGCCCUUGGCAGCUACUCGCAUGUA			12.6 nM	23 nM
AAAUAAAUAACUGAUACCAGUGUACUGACAUGAGGAUCACCCAUGUUGGGUUUGGUUGUACACCCUUGGCAGCAGAAAUAUAAAA			15.9 nM	29.8 nM
AUAUCAUAGAGUGAUACCAGACUACAUGAGGAUCACCCAUGUGACAUUUAAAUAUCAUUUGUCCCUUGGCAGCACAUUAAGUACA			67.3 nM	65.4 nM
AGACAUGAGGAUCACCCAUGUAGUAUGGAUACCAGAUCCAGAUUUAUCCCUUGGCAGCUGUGGUACAGCGUUGCAACGCUCCUAG			29.3 nM	28.9 nM
AACCGAGGCUAUCCUCUAAGACUAUGUGAUACCAGAAUAAUUUUAUUCCCUUGGCAGCAUGACAUGAGGAUCACCCAUGUCUCUU	27.8 nM	32.3 nM		
